Experimental data from ChEMBL document CHEMBL1144550, “Molecular probes of DNA bulges: functional assay and spectroscopic analysis” (Bioorg Med Chem, 2007).
Active and inactive are the calls of the source. The rule behind the calls is not given here.

Tests used:
[1] = Effect on DNA binding assessed as binding to HT3AGTT synthetic oligo sequence code by measuring fluorescence stimulation due to AT base pairs next to bulge in bulge binding assay; set-up: species or system Homo sapiens
Summary of the method: (§1)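 Dissociation constants for a panel of 17 synthetic bulged oligos, taken from changes in drug fluorescence in emission spectra (excitation 360 nm, emission 480 nm) at 5 °C. Binding appears either as quenching or as stimulation of drug fluorescence. Values are given with standard deviations.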

[2] = Effect on DNA binding assessed as binding to HT4AGTT synthetic oligo sequence code by measuring fluorescence stimulation due to AT base pairs next to bulge in bulge binding assay; set-up: species or system Homo sapiens; summary of the method: as §1
[3] = Effect on DNA binding assessed as binding to HT3AGT synthetic oligo sequence code by measuring fluorescence stimulation due to AT base pairs next to bulge in bulge binding assay; set-up: species or system Homo sapiens; summary of the method: as §1
[4] = Effect on DNA binding assessed as binding to HT3AGCTT synthetic oligo sequence code by measuring fluorescence stimulation due to AT base pairs next to bulge in bulge binding assay; set-up: species or system Homo sapiens; summary of the method: as §1
[5] = Effect on DNA binding assessed as binding to HT3AGTA synthetic oligo sequence code by measuring fluorescence stimulation due to AT base pairs next to bulge in bulge binding assay; set-up: species or system Homo sapiens; summary of the method: as §1
[6] = Effect on DNA binding assessed as binding to HT3TGTA synthetic oligo sequence code by measuring fluorescence stimulation due to AT base pairs next to bulge in bulge binding assay; set-up: species or system Homo sapiens; summary of the method: as §1
[7] = Effect on DNA binding assessed as binding to HT3GGTA synthetic oligo sequence code by measuring fluorescence quenching due to GC base pairs next to bulge in bulge binding assay; set-up: species or system Homo sapiens; summary of the method: as §1
[8] = Effect on DNA binding assessed as binding to HT3GGTT synthetic oligo sequence code by measuring fluorescence quenching due to GC base pairs next to bulge in bulge binding assay; set-up: species or system Homo sapiens; summary of the method: as §1
[9] = Effect on DNA binding assessed as binding to HT3GGTC synthetic oligo sequence code by measuring fluorescence quenching due to GC base pairs next to bulge in bulge binding assay; set-up: species or system Homo sapiens; summary of the method: as §1
[10] = Effect on DNA binding assessed as binding to HT3CGTC synthetic oligo sequence code by measuring fluorescence quenching due to GC base pairs next to bulge in bulge binding assay; set-up: species or system Homo sapiens; summary of the method: as §1
[11] = Effect on DNA binding assessed as binding to HT3AT synthetic oligo sequence code by measuring fluorescence stimulation due to AT base pairs next to bulge in bulge binding assay; set-up: species or system Homo sapiens; summary of the method: as §1
[12] = Effect on DNA binding assessed as binding to HT3CGTA synthetic oligo sequence code by measuring fluorescence stimulation due to AT base pairs next to bulge in bulge binding assay; set-up: species or system Homo sapiens; summary of the method: as §1
[13] = Effect on DNA binding assessed as binding to HT3AGTC synthetic oligo sequence code by measuring fluorescence quenching due to GC base pairs next to bulge in bulge binding assay; set-up: species or system Homo sapiens; summary of the method: as §1
[14] = Effect on DNA binding assessed as binding to HT3GATC synthetic oligo sequence code by measuring fluorescence quenching due to GC base pairs next to bulge in bulge binding assay; set-up: species or system Homo sapiens; summary of the method: as §1
[15] = Effect on DNA binding assessed as binding to HT3GTTG synthetic oligo sequence code by measuring fluorescence quenching due to GC base pairs next to bulge in bulge binding assay; set-up: species or system Homo sapiens; summary of the method: as §1
Homo sapiens [16] = species on record: Homo sapiens; test: Effect on slipped DNA synthesis assessed as enhanced synthesis at 40 uM relative to control
Homo sapiens [17] = species on record: Homo sapiens; test: Effect on DNA binding assessed as binding to DA12:DAc12 synthetic oligo sequence code by measuring fluorescence quenching due to GC base pairs next to bulge in bulge binding assay; summary of the method: as §1
[18] = Effect on DNA binding assessed as binding to DA12:BA14 synthetic oligo sequence code by measuring fluorescence stimulation due to AT base pairs next to bulge in bulge binding assay; set-up: species or system Homo sapiens; summary of the method: as §1
[19] = target: DNA polymerase I Klenow fragment (Escherichia coli) (UniProt P00582); test: Induction of slipped DNA synthesis assessed as incorporation of [32P]TMP at 40 uM
[20] = Effect on DNA binding assessed as binding to HT3GGTA synthetic oligo sequence code by measuring fluorescence stimulation due to AT base pairs next to bulge in bulge binding assay; set-up: species or system Homo sapiens; summary of the method: as §1
[21] = Effect on DNA binding assessed as binding to HT3AGTC synthetic oligo sequence code by measuring fluorescence stimulation due to AT base pairs next to bulge in bulge binding assay; set-up: species or system Homo sapiens; summary of the method: as §1

| Kd [1] [µM] | Kd [2] [µM] | Kd [3] [µM] | Kd [4] [µM] | Kd [5] [µM] | Kd [6] [µM] | Kd [8] [µM] | Kd [9] [µM] | Kd [10] [µM] | Kd [11] [µM] | Kd [12] [µM] | Kd [14] [µM] | Kd [15] [µM] | Activity (Homo sapiens [16]) | Activity (Homo sapiens [17]) | Kd [18] [µM] | Activity [19] [cpm] | Compound | other results |
| --- | --- | --- | --- | --- | --- | --- | --- | --- | --- | --- | --- | --- | --- | --- | --- | --- | --- | --- |
| 0.08 | 0.11 | 8.4 | 2.1 | 0.22 | 1.13 | 0.14 | 0.1 | 0.15 | 10 | 0.11 | 0.24 | 0.16 | 31.8 | inactive | 0.6 | 75000 | CN[C@H]1[C@@H](O[C@H]2c3cc4ccccc4cc3[C@H]3[C@@H]2CC[C@]32C(=O)C=Cc3ccc(OC)cc32)O[C@H](C)[C@H](O)[C@@H]1O | Kd [7]: 0.29 µM; Kd [13]: 0.29 µM |
| 0.13 | 0.24 | 4.1 | 1.7 | 1.4 | 0.55 | 0.11 | 0.16 | 0.17 | 13 | 0.16 | 0.15 | 0.3 | 15.7 | inactive | 0.8 | 37000 | CN[C@H]1[C@@H](O[C@@H]2c3cc4ccccc4cc3[C@@H]3[C@H]2CC[C@@]32C(=O)C=Cc3ccc(OC)cc32)O[C@H](C)[C@H](O)[C@@H]1O | Kd [20]: 1.96 µM; Kd [21]: 0.26 µM |
